Measured values as given in ChEMBL document CHEMBL1152452, “Modifications incorporated in CpG motifs of oligodeoxynucleotides lead to antagonist activity of toll-like receptors 7 and 9” (2009).
Active and inactive are the calls of the source. No cut-off for these calls is given here.

Experiments:
[1] = target: T1, Toll-like receptor 9 (Mus musculus) (UniProt Q9EQU3); assay: Activation of mouse TLR9 expressed in HEK293 cells assessed as NF-kappaB level at 0.1 ug/mL after 18 hrs by reporter gene assay; assay type: cell-based
T1 sequence (whole entry): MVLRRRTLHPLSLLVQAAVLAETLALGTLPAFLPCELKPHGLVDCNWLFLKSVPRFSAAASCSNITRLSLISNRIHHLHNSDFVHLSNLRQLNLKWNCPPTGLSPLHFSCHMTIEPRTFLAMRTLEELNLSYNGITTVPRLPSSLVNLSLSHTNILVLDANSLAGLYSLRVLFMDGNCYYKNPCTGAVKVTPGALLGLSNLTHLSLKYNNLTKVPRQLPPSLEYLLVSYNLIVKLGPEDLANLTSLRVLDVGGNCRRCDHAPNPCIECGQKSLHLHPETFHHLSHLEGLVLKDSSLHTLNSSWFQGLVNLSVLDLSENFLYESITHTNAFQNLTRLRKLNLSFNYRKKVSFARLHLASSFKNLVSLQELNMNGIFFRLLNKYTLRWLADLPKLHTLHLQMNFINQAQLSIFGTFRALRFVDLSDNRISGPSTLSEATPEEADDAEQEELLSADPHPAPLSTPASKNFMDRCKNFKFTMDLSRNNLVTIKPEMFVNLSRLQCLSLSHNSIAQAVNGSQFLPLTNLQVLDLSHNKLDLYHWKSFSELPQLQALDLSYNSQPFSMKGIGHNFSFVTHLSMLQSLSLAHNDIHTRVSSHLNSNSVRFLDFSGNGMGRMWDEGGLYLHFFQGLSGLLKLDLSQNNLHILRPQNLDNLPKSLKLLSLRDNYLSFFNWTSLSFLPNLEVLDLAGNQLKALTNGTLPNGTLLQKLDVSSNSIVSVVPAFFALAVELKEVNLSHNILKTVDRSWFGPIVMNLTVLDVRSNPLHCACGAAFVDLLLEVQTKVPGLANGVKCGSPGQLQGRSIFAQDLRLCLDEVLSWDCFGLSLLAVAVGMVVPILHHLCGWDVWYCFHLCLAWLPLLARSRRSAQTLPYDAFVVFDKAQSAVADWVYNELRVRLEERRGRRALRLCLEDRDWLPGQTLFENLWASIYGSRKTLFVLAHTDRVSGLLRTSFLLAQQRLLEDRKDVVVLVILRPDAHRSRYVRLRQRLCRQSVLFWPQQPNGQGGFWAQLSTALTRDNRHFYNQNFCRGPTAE
Outline: (§1)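 HEK293 cells stably expressing mouse TLR9 were transiently transfected with a SEAP reporter for 6 h, then stimulated with ODN at 0.1, 0.3 or 1 μg/mL for 18 h. Reporter expression is given as fold change in NF-κB activity over medium. Representative of two independent experiments.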

[2] = target: T1, Toll-like receptor 9 (Mus musculus); assay: Activation of mouse TLR9 expressed in HEK293 cells assessed as NF-kappaB level at 0.3 ug/mL after 18 hrs by reporter gene assay; assay type: cell-based; outline: as §1
[3] = system: J774; assay: Activation of NF-kappaB in mouse J774 cells at 2.5 ug/ml after 1 hr by EMSA; assay type: cell-based
Outline: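 Murine J774 macrophages in DMEM with 10% FBS and antibiotics, plated at 5×10^6 cells/well. ODNs were given alone or together for 1 h. For inhibition, the agonist ODN at 0.5 μg/mL was co-incubated with the modified ODN at 2.5 μg/mL. Nuclear extracts were resolved by EMSA on native polyacrylamide gels and read by autoradiography.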

[4] = system: Splenocyte; assay: Inhibition of 5'-CTATCTGACGTTCTCTGT-3'-induced IL12 secretion in C57BL/6 mouse splenocytes at 4 ug/ml after 24 hrs by sandwich ELISA; assay type: functional, cell-based
Outline: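 Splenocytes from 5–8-week C57BL/6 mice, 5 × 10^6 cells/mL in RPMI complete medium, were co-incubated with the TLR9 agonist ODN (1 µg/mL) plus test ODN at 1 or 4 µg/mL, or over a concentration series, at 37 °C for 24 h. Supernatant IL-12 or IL-6 was measured by sandwich ELISA. Runs were done in duplicate, with three independent experiments.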

[5] = system: Mus musculus; assay: Immunostimulatory activity in C57BL/6 mouse assessed as induction of IL10 level in serum at 2 mg/kg, sc after 2 hrs by Luminex multiplex assay; assay type: functional, organism-based; set-up: dose 2 mg/kg
Outline: (§2)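 Female C57BL/6 mice, 5–6 weeks old, n = 3, received a single 2 mg/kg subcutaneous ODN injection in the right flank. Blood was taken by retro-orbital bleeding 2 h later. Naive mice served as baseline. Representative of three experiments.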

[6] = system: Mus musculus; assay: Immunostimulatory activity in C57BL/6 mouse assessed as induction of MCP1 level in serum at 2 mg/kg, sc after 2 hrs by Luminex multiplex assay; assay type: functional, organism-based; set-up: dose 2 mg/kg; outline: as §2
[7] = system: Mus musculus; assay: Immunostimulatory activity in C57BL/6 mouse assessed as inhibition of 5'-CTATCTGACGTTCTCTGT-3'-induced MIP-1alpha production in serum at 2 mg/kg, sc administered 24 hrs prior to 5'-CTATCTGACGTTCTCTGT-3' challenge measured after 2 hrs by Luminex multiplex assay; assay type: functional, organism-based; set-up: dose 2 mg/kg
Outline: (§3)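 C57BL/6 mice received 2 mg/kg ODN sc in one flank. After 24 h, the TLR9 agonist ODN was given at 0.5 mg/kg sc in the opposite flank. Blood was drawn 2 h later and serum cytokines/chemokines were quantified by Luminex multiplex assay. Percent inhibition was taken against the agonist alone. Representative of three experiments.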

[8] = system: Mus musculus; assay: Immunostimulatory activity in C57BL/6 mouse assessed as inhibition of 5'-CTATCTGACGTTCTCTGT-3'-induced TNFalpha production in serum at 2 mg/kg, sc administered 24 hrs prior to 5'-CTATCTGACGTTCTCTGT-3' challenge measured after 2 hrs by Luminex multiplex assay; assay type: functional, organism-based; set-up: dose 2 mg/kg; outline: as §3
[9] = system: Mus musculus; assay: Immunostimulatory activity in C57BL/6 mouse assessed as inhibition of 5'-CTATCTGACGTTCTCTGT-3'-induced KC production in serum at 2 mg/kg, sc administered 24 hrs prior to 5'-CTATCTGACGTTCTCTGT-3' challenge measured after 2 hrs by Luminex multiplex assay; assay type: functional, organism-based; set-up: dose 2 mg/kg; outline: as §3

| Activity [1] | Activity [2] | Structure (SMILES) | Activity [3] | Activity [4] | Activity [5] | Activity [6] | Activity [7] | Activity [8] | Activity [9] |
| --- | --- | --- | --- | --- | --- | --- | --- | --- | --- |
| inactive | inactive | Cc1cn([C@@H]2O[C@H](COP(=O)(S)O[C@H]3C[C@H](n4ccc(N)nc4=O)O[C@@H]3COP(=O)(S)O[C@H]3C[C@H](n4cc(C)c(=O)[nH]c4=O)O[C@@H]3COP(=O)(S)O[C@H]3C[C@H](n4ccc(N)nc4=O)O[C@@H]3COP(=O)(S)O[C@H]3C[C@H](n4cc(C)c(=O)[nH]c4=O)O[C@@H]3COP(=O)(S)O[C@H]3C[C@H](n4cc(C)c(=O)[nH]c4=O)O[C@@H]3COP(=O)(S)O[C@H]3C[C@H](n4cnc5c(=O)[nH]c(N)nc54)O[C@@H]3COP(=O)(S)O[C@H]3C[C@H](n4ccc(N)nc4=O)O[C@@H]3COP(=O)(S)O[C@H]3C[C@H](n4cnc5c(N)ncnc54)O[C@@H]3COP(=O)(S)O[C@H]3C[C@H](n4cnc5c(=O)[nH]c(N)nc54)O[C@@H]3COP(=O)(S)O[C@H]3C[C@H](n4cc(C)c(=O)[nH]c4=O)O[C@@H]3COP(=O)(S)O[C@H]3C[C@H](n4ccc(N)nc4=O)O[C@@H]3COP(=O)(S)O[C@H]3C[C@H](n4cc(C)c(=O)[nH]c4=O)O[C@@H]3COP(=O)(S)O[C@H]3C[C@H](n4cnc5c(N)ncnc54)O[C@@H]3COP(=O)(S)O[C@H]3C[C@H](n4cc(C)c(=O)[nH]c4=O)O[C@@H]3COP(=O)(S)O[C@@H]3C[C@@H](n4ccc(N)nc4=O)O[C@H]3CO)[C@@H](OP(=O)(S)OC[C@H]3O[C@@H](n4cnc5c(=O)[nH]c(N)nc54)C[C@@H]3OP(=O)(S)OC[C@H]3O[C@@H](n4cc(C)c(=O)[nH]c4=O)C[C@@H]3O)[C@H]2O)c(=O)[nH]c1=O (some centres not stated) | inactive | Active | inactive | inactive | Active | Active | Active |
| inactive | inactive | CO[C@@H]1[C@H](OP(=O)(S)OC[C@H]2O[C@@H](n3cnc4c(=O)[nH]c(N)nc43)C[C@@H]2OP(=O)(S)OC[C@H]2O[C@@H](n3cc(C)c(=O)[nH]c3=O)C[C@@H]2OP(=O)(S)OC[C@H]2O[C@@H](n3cc(C)c(=O)[nH]c3=O)C[C@@H]2OP(=O)(S)OC[C@H]2O[C@@H](n3ccc(N)nc3=O)C[C@@H]2OP(=O)(S)OC[C@H]2O[C@@H](n3cc(C)c(=O)[nH]c3=O)C[C@@H]2OP(=O)(S)OC[C@H]2O[C@@H](n3ccc(N)nc3=O)C[C@@H]2OP(=O)(S)OC[C@H]2O[C@@H](n3cc(C)c(=O)[nH]c3=O)C[C@@H]2OP(=O)(S)OC[C@H]2O[C@@H](n3cnc4c(=O)[nH]c(N)nc43)C[C@@H]2OP(=O)(S)OC[C@H]2O[C@@H](n3cc(C)c(=O)[nH]c3=O)C[C@@H]2O)[C@@H](COP(=O)(S)O[C@H]2C[C@H](n3cnc4c(N)ncnc43)O[C@@H]2COP(=O)(S)O[C@H]2C[C@H](n3cnc4c(=O)[nH]c(N)nc43)O[C@@H]2COP(=O)(S)O[C@H]2C[C@H](n3cc(C)c(=O)[nH]c3=O)O[C@@H]2COP(=O)(S)O[C@H]2C[C@H](n3ccc(N)nc3=O)O[C@@H]2COP(=O)(S)O[C@H]2C[C@H](n3cc(C)c(=O)[nH]c3=O)O[C@@H]2COP(=O)(S)O[C@H]2C[C@H](n3cnc4c(N)ncnc43)O[C@@H]2COP(=O)(S)O[C@H]2C[C@H](n3cc(C)c(=O)[nH]c3=O)O[C@@H]2COP(=O)(S)O[C@H]2C[C@H](n3ccc(N)nc3=O)O[C@@H]2CO)O[C@H]1n1ccc(N)nc1=O (some centres not stated) | inactive | Active | inactive | inactive | Active | Active | Active |
| inactive | inactive | CO[C@@H]1[C@H](OP(=O)(S)OC[C@H]2O[C@@H](n3cc(C)c(=O)[nH]c3=O)C[C@@H]2OP(=O)(S)OC[C@H]2O[C@@H](n3cc(C)c(=O)[nH]c3=O)C[C@@H]2OP(=O)(S)OC[C@H]2O[C@@H](n3ccc(N)nc3=O)C[C@@H]2OP(=O)(S)OC[C@H]2O[C@@H](n3cc(C)c(=O)[nH]c3=O)C[C@@H]2OP(=O)(S)OC[C@H]2O[C@@H](n3ccc(N)nc3=O)C[C@@H]2OP(=O)(S)OC[C@H]2O[C@@H](n3cc(C)c(=O)[nH]c3=O)C[C@@H]2OP(=O)(S)OC[C@H]2O[C@@H](n3cnc4c(=O)[nH]c(N)nc43)C[C@@H]2OP(=O)(S)OC[C@H]2O[C@@H](n3cc(C)c(=O)[nH]c3=O)C[C@@H]2O)[C@@H](COP(=O)(S)O[C@H]2C[C@H](n3ccc(N)nc3=O)O[C@@H]2COP(=O)(S)O[C@H]2C[C@H](n3cnc4c(N)ncnc43)O[C@@H]2COP(=O)(S)O[C@H]2C[C@H](n3cnc4c(=O)[nH]c(N)nc43)O[C@@H]2COP(=O)(S)O[C@H]2C[C@H](n3cc(C)c(=O)[nH]c3=O)O[C@@H]2COP(=O)(S)O[C@H]2C[C@H](n3ccc(N)nc3=O)O[C@@H]2COP(=O)(S)O[C@H]2C[C@H](n3cc(C)c(=O)[nH]c3=O)O[C@@H]2COP(=O)(S)O[C@H]2C[C@H](n3cnc4c(N)ncnc43)O[C@@H]2COP(=O)(S)O[C@H]2C[C@H](n3cc(C)c(=O)[nH]c3=O)O[C@@H]2COP(=O)(S)O[C@H]2C[C@H](n3ccc(N)nc3=O)O[C@@H]2CO)O[C@H]1n1cnc2c(=O)[nH]c(N)nc21 (some centres not stated) | inactive | Active | inactive | inactive | Active | Active | Active |
